# Experimental data reported in ChEMBL document CHEMBL1152229, “Synthesis of potent water-soluble tissue transglutaminase inhibitors” (Bioorg Med Chem Lett, 2008).
# Columns and labels:
# [1] = Inhibition of guinea pig liver transglutaminase 2 using 5-(biotinamido)pentylamine as substrate by enzyme linked sorbent assay; design: species or system Cavia porcellus
# Outline: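 Wells coated with N,N'-dimethylcasein received TG2 (2 ng ml-1), biotinyl-5-pentylamine, CaCl2 (5 mM), DTT (5 mM) and a range of inhibitor concentrations, then were incubated for 1 h at 37 °C. Incorporated biotinyl-5-pentylamine was quantified with Extravidin peroxidase and o-phenylenediamine colour development.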
# [2] = Aqueous solubility of the compound; type: physicochemical
# Rattus norvegicus = experiment: Protective effect against kidney dysfunction in Wistar rat subtotal 5/6 nephrectomy model of kidney scarring assessed as reduction in scarring administered through osmotic pump measured after 84 days of surgery; type: functional; design: scale not given: the % may be the effect or the level left
# Cavia porcellus = organism: Cavia porcellus; experiment: Inhibition of guinea pig liver transglutaminase 2 at 5 uM preincubated for 60 mins in the presence of Ca2+; design: scale not given: the % may be the effect or the level left
SMILES,IC50 [1] [µM],further results
C[S+](C)CC(=O)CC[C@H](NC(=O)[C@H](Cc1ccccc1)NC(=O)OCCc1ccccc1)C(=O)O,8,
C[S+](C)CC(=O)CC[C@H](NC(=O)[C@H](CC(=O)O)NC(=O)OCc1ccccc1)C(=O)O,28,
C[S+](C)CC(=O)CC[C@H](NC(=O)[C@H](CCCCN)NC(=O)OCc1ccccc1)C(=O)O,150,
C[S+](C)CC(=O)CC[C@H](NC(=O)[C@H](Cc1ccccc1)NC(=O)OCc1ccccc1)C(=O)O.[Br-] (stereo in doubt; 4d),10,solubility ([2]; buffer): 167 mg/mL; Activity (Rattus norvegicus): 90%
C[S+](C)CC(=O)CC[C@H](NC(=O)[C@@H]1C[C@@H](O)CN1C(=O)OCc1ccccc1)C(=O)O,18,
C[C@H](NC(=O)OCc1ccccc1)C(=O)N[C@@H](CCC(=O)C[S+](C)C)C(=O)O,20,
C[S+](C)CC(=O)CC[C@H](NC(=O)[C@H](Cc1ccccc1)NC(=O)OCC1c2ccccc2-c2ccccc21)C(=O)O,30,
C[S+](C)CC(=O)CC[C@H](NC(=O)CNC(=O)OCc1ccccc1)C(=O)O.[Br-],8,"solubility ([2]; water, read-out: solubility): 1000 mg/mL"
C[S+](C)CC(=O)CC[C@H](NC(=O)[C@H](Cc1ccccc1)NC(=O)Cc1ccccc1)C(=O)O,110,
O=C(N[C@@H](Cc1ccccc1)C(=O)NCC1CC(Br)=NO1)OCc1ccccc1 (stereo partly specified),> 200,"solubility ([2]; water, read-out: solubility): < 1 mg/mL"
C[S+](C)CC(=O)CC[C@H](NC(=O)[C@@H]1CCCN1C(=O)OCc1ccccc1)C(=O)O.[Br-],5,"Activity (Cavia porcellus): 77%; solubility ([2]; water, read-out: solubility): 500 mg/mL"
C[S+](C)CC(=O)CC[C@H](NC(=O)[C@H](Cc1ccccc1)NC(=O)OC(C)(C)C)C(=O)O,300,
C[S+](C)CC(=O)CC[C@H](NC(=O)[C@H](Cc1ccccc1)NC(=O)OCc1ccccc1)C(=O)O.[Br-] (stereo in doubt; 4n),5,solubility ([2]; buffer): 67 mg/mL
C[S+](C)CC(=O)CC[C@H](NC(=O)[C@H](Cc1c[nH]c2ccccc12)NC(=O)OCc1ccccc1)C(=O)O,12,
CC[C@H](C)[C@H](NC(=O)OCc1ccccc1)C(=O)N[C@@H](CCC(=O)C[S+](C)C)C(=O)O,350,
CC[S+](CC)CC(=O)CC[C@H](NC(=O)[C@H](Cc1ccccc1)NC(=O)OCc1ccccc1)C(=O)O,20,
Cc1c(C)[n+](C)c(SCC(=O)CC[C@H](NC(=O)[C@H](Cc2ccccc2)NC(=O)OCc2ccccc2)C(=O)O)n1C,3,
CC(=O)CSc1n(C)cc[n+]1C.[Cl-],4,"solubility ([2]; water, read-out: solubility): 200 mg/mL"
